Measurements published in ChEMBL document CHEMBL4808207, “Macrocyclic Peptides as a Novel Class of NNMT Inhibitors: A SAR Study Aimed at Inhibitory Activity in the Cell” (ACS Med Chem Lett, 2021).
Numbered stars: 1 amine (or outer) side, 2 acyl side, 3 side chain; on linkers, the order of the positions; unused ones are H or OH. Bridge positions count the residues as written; N and C are the ends. Square brackets hold non-standard residues; d marks the D form. Peptide text beside a SMILES is read from it. Bip(4'-CONH2) = NC(=O)c1ccc(-c2ccc(C[C@H](N)C(=O)O)cc2)cc1; Pro(trans-4-Ph) = O=C(O)[C@@H]1C[C@@H](c2ccccc2)CN1; Pro(cis-4-CF3) = O=C(O)[C@@H]1C[C@H](C(F)(F)F)CN1; X1 = O=C([C@@H]1C[C@@H](C(F)(F)F)CN1[*:1])[*:2]; Phe(4-CONH2) = NC(=O)c1ccc(C[C@H](N)C(=O)O)cc1; Bip = N[C@@H](Cc1ccc(-c2ccccc2)cc1)C(=O)O; Pro(4,4-F2) = O=C(O)[C@@H]1CC(F)(F)CN1; NHCH2CH2SCH2CO = O=C(CSCCN[*:1])[*:2]; Lys(Me2) = CN(C)CCCC[C@H](N)C(=O)O; NMeR = CN[C@@H](CCCNC(=N)N)C(=O)O; NMeF = CN[C@@H](Cc1ccccc1)C(=O)O; tBuAla = CC(C)(C)C[C@H](N)C(=O)O; Tic = O=C(O)[C@@H]1Cc2ccccc2CN1; hLys = NCCCCC[C@H](N)C(=O)O; NMeC = CN[C@@H](CS)C(=O)O; Pip = O=C(O)[C@@H]1CCCCN1

biological target: T1, Nicotinamide N-methyltransferase (Mus musculus, UniProt O55239); assay: Inhibition of mouse recombinant NNMT using nicotinamide and SAM as substrate assessed as reduction in 1-methyl-nicotinamide formation incubated for 22 to 24 hrs by RapidFire Mass spectroscopy; settings: not given
T1 sequence (O55239 whole entry): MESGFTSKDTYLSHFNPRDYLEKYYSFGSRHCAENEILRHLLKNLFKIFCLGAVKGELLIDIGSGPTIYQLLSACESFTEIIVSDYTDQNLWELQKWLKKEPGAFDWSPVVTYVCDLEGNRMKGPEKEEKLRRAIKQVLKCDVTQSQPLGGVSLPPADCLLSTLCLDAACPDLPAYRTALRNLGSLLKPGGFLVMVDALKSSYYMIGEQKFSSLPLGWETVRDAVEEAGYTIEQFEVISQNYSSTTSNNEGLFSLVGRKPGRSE

SMILES	IC50 [µM]
CN(C)CCCC[C@@H]1NC(=O)[C@H](CC(C)(C)C)NC(=O)[C@@H]2C[C@@H](c3ccccc3)CN2C(=O)[C@H](Cc2ccccc2)N(C)C(=O)CSCCNC(=O)[C@H](Cc2ccc(-c3ccc(C(N)=O)cc3)cc2)NC(=O)[C@@H]2Cc3ccccc3CN2C(=O)[C@@H]2CC(F)(F)CN2C1=O (cyclo([Lys(Me2)][Pro(4,4-F2)][Tic][Bip(4'-CONH2)][NHCH2CH2SCH2CO][NMeF][Pro(trans-4-Ph)][tBuAla]))	0.00062
CC(C)C[C@@H]1NC(=O)[C@@H]2CCCN2C(=O)[C@H](Cc2ccccc2)NC(=O)CSC[C@@H](C(N)=O)NC(=O)[C@H](Cc2ccc(-c3ccccc3)cc2)NC(=O)[C@@H]2Cc3ccccc3CN2C(=O)[C@@H]2CCCN2C(=O)[C@H](CCCCN)NC1=O ({CH2CO}-FPLKP[Tic][Bip]C-NH2; thioether N-8)	0.073
CC(C)C[C@@H]1NC(=O)[C@@H]2CCCN2C(=O)[C@H](Cc2ccccc2)NC(=O)CSC[C@@H](C(N)=O)NC(=O)[C@H](Cc2ccc(C(N)=O)cc2)NC(=O)[C@@H]2Cc3ccccc3CN2C(=O)[C@@H]2CCCN2C(=O)[C@H](CCCCN)NC1=O ({CH2CO}-FPLKP[Tic][Phe(4-CONH2)]C-NH2; thioether N-8)	0.04
CC(C)C[C@@H]1NC(=O)[C@@H]2CCCN2C(=O)[C@H](Cc2ccccc2)NC(=O)CSC[C@@H](C(N)=O)NC(=O)[C@H](Cc2ccc(C(N)=O)cc2)NC(=O)[C@@H]2Cc3ccccc3CN2C(=O)[C@@H]2CC(F)(F)CN2C(=O)[C@H](CCCCN)NC1=O ({CH2CO}-FPLK[Pro(4,4-F2)][Tic][Phe(4-CONH2)]C-NH2; thioether N-8)	0.013
CC(C)C[C@@H]1NC(=O)[C@@H]2CCCN2C(=O)[C@H](Cc2ccccc2)NC(=O)CSC[C@@H](C(N)=O)NC(=O)[C@H](Cc2ccc(C(N)=O)cc2)NC(=O)[C@@H]2Cc3ccccc3CN2C(=O)[C@@H]2C[C@H](C(F)(F)F)CN2C(=O)[C@H](CCCCN)NC1=O ({CH2CO}-FPLK[Pro(cis-4-CF3)][Tic][Phe(4-CONH2)]C-NH2; thioether N-8)	1.34
CC(C)C[C@@H]1NC(=O)[C@@H]2CCCN2C(=O)[C@H](Cc2ccccc2)NC(=O)CSC[C@@H](C(N)=O)NC(=O)[C@H](Cc2ccc(C(N)=O)cc2)NC(=O)[C@@H]2Cc3ccccc3CN2C(=O)[C@@H]2C[C@@H](C(F)(F)F)CN2C(=O)[C@H](CCCCN)NC1=O ({CH2CO}-FPLK[X1][Tic][Phe(4-CONH2)]C-NH2; thioether N-8)	0.263
N=C(N)NCCC[C@@H]1NC(=O)[C@H](Cc2ccc(O)cc2)NC(=O)[C@@H]2CCCN2C(=O)[C@H](Cc2ccccc2)NC(=O)CSC[C@@H](C(N)=O)NC(=O)[C@H](Cc2ccc(C(N)=O)cc2)NC(=O)[C@@H]2Cc3ccccc3CN2C(=O)[C@@H]2CCCN2C1=O ({CH2CO}-FPYRP[Tic][Phe(4-CONH2)]C-NH2; thioether N-8)	0.025
CN1C(=O)[C@H](Cc2ccc(C(N)=O)cc2)NC(=O)[C@@H]2Cc3ccccc3CN2C(=O)[C@@H]2CCCN2C(=O)[C@H](CCCNC(=N)N)NC(=O)[C@H](Cc2ccc(O)cc2)NC(=O)[C@@H]2CCCN2C(=O)[C@H](Cc2ccccc2)NC(=O)CSC[C@H]1C(N)=O ({CH2CO}-FPYRP[Tic][Phe(4-CONH2)][NMeC]-NH2; thioether N-8)	8.03
CN1C(=O)[C@H](Cc2ccc(O)cc2)NC(=O)[C@@H]2CCCN2C(=O)[C@H](Cc2ccccc2)NC(=O)CSC[C@@H](C(N)=O)NC(=O)[C@H](Cc2ccc(C(N)=O)cc2)NC(=O)[C@@H]2Cc3ccccc3CN2C(=O)[C@@H]2CCCN2C(=O)[C@@H]1CCCNC(=N)N ({CH2CO}-FPY[NMeR]P[Tic][Phe(4-CONH2)]C-NH2; thioether N-8)	0.277
CC(C)C[C@@H]1NC(=O)[C@@H]2CC(F)(F)CN2C(=O)[C@H](Cc2ccccc2)NC(=O)CSC[C@@H](C(N)=O)NC(=O)[C@H](Cc2ccc(C(N)=O)cc2)NC(=O)[C@@H]2Cc3ccccc3CN2C(=O)[C@@H]2CCCN2C(=O)[C@H](CCCCN)NC1=O ({CH2CO}-F[Pro(4,4-F2)]LKP[Tic][Phe(4-CONH2)]C-NH2; thioether N-8)	0.018
CC(C)C[C@@H]1NC(=O)[C@@H]2C[C@H](C(F)(F)F)CN2C(=O)[C@H](Cc2ccccc2)NC(=O)CSC[C@@H](C(N)=O)NC(=O)[C@H](Cc2ccc(C(N)=O)cc2)NC(=O)[C@@H]2Cc3ccccc3CN2C(=O)[C@@H]2CCCN2C(=O)[C@H](CCCCN)NC1=O ({CH2CO}-F[Pro(cis-4-CF3)]LKP[Tic][Phe(4-CONH2)]C-NH2; thioether N-8)	0.214
CC(C)C[C@@H]1NC(=O)[C@@H]2C[C@@H](c3ccccc3)CN2C(=O)[C@H](Cc2ccccc2)NC(=O)CSC[C@@H](C(N)=O)NC(=O)[C@H](Cc2ccc(C(N)=O)cc2)NC(=O)[C@@H]2Cc3ccccc3CN2C(=O)[C@@H]2CCCN2C(=O)[C@H](CCCCN)NC1=O ({CH2CO}-F[Pro(trans-4-Ph)]LKP[Tic][Phe(4-CONH2)]C-NH2; thioether N-8)	0.0012
CC(C)C[C@@H]1NC(=O)[C@@H]2C[C@@H](C(F)(F)F)CN2C(=O)[C@H](Cc2ccccc2)NC(=O)CSC[C@@H](C(N)=O)NC(=O)[C@H](Cc2ccc(C(N)=O)cc2)NC(=O)[C@@H]2Cc3ccccc3CN2C(=O)[C@@H]2CCCN2C(=O)[C@H](CCCCN)NC1=O ({CH2CO}-F[X1]LKP[Tic][Phe(4-CONH2)]C-NH2; thioether N-8)	0.018
CN1C(=O)CSC[C@@H](C(N)=O)NC(=O)[C@H](Cc2ccc(C(N)=O)cc2)NC(=O)[C@@H]2Cc3ccccc3CN2C(=O)[C@@H]2CCCN2C(=O)[C@H](CCCNC(=N)N)NC(=O)[C@H](Cc2ccccc2)NC(=O)[C@@H]2CCCN2C(=O)[C@@H]1Cc1ccccc1 ({CH2CO}-[NMeF]PFRP[Tic][Phe(4-CONH2)]C-NH2; thioether N-8)	0.253
CC(C)C[C@@H]1NC(=O)[C@@H]2CCCN2C(=O)[C@H](Cc2ccccc2)N(C)C(=O)CSC[C@@H](C(N)=O)NC(=O)[C@H](Cc2ccc(C(N)=O)cc2)NC(=O)[C@@H]2Cc3ccccc3CN2C(=O)[C@@H]2CCCN2C(=O)[C@H](CCCNC(=N)N)NC1=O ({CH2CO}-[NMeF]PLRP[Tic][Phe(4-CONH2)]C-NH2; thioether N-8)	0.096
CC(C)C[C@@H]1NC(=O)[C@@H]2CCCN2C(=O)[C@H](Cc2ccccc2)N(C)C(=O)CSC[C@@H](C(N)=O)NC(=O)[C@H](Cc2ccc(C(N)=O)cc2)NC(=O)[C@@H]2Cc3ccccc3CN2C(=O)[C@@H]2CCCN2C(=O)[C@H](CCCCCN)NC1=O ({CH2CO}-[NMeF]PL[hLys]P[Tic][Phe(4-CONH2)]C-NH2; thioether N-8)	0.0013
CN1C(=O)CSC[C@@H](C(N)=O)NC(=O)[C@H](Cc2ccc(C(N)=O)cc2)NC(=O)[C@@H]2Cc3ccccc3CN2C(=O)[C@@H]2CCCN2C(=O)[C@H](CCCCN)NC(=O)[C@H](Cc2ccc(O)cc2)NC(=O)[C@@H]2CCCN2C(=O)[C@@H]1Cc1ccccc1 ({CH2CO}-[NMeF]PYKP[Tic][Phe(4-CONH2)]C-NH2; thioether N-8)	0.188
CN1C(=O)CSC[C@@H](C(N)=O)NC(=O)[C@H](Cc2ccc(C(N)=O)cc2)NC(=O)[C@@H]2Cc3ccccc3CN2C(=O)[C@@H]2CCCN2C(=O)[C@H](CCCNC(=N)N)NC(=O)[C@H](Cc2ccc(O)cc2)NC(=O)[C@@H]2CCCN2C(=O)[C@@H]1Cc1ccccc1 ({CH2CO}-[NMeF]PYRP[Tic][Phe(4-CONH2)]C-NH2; thioether N-8)	0.217
CN(C)CCCC[C@@H]1NC(=O)[C@H](Cc2ccc(O)cc2)NC(=O)[C@@H]2CCCN2C(=O)[C@H](Cc2ccccc2)N(C)C(=O)CSC[C@@H](C(N)=O)NC(=O)[C@H](Cc2ccc(C(N)=O)cc2)NC(=O)[C@@H]2Cc3ccccc3CN2C(=O)[C@@H]2CCCN2C1=O ({CH2CO}-[NMeF]PY[Lys(Me2)]P[Tic][Phe(4-CONH2)]C-NH2; thioether N-8)	1.35
CN1C(=O)CSC[C@@H](C(N)=O)NC(=O)[C@H](Cc2ccc(C(N)=O)cc2)NC(=O)[C@@H]2Cc3ccccc3CN2C(=O)[C@@H]2CCCN2C(=O)[C@H](CCCCN)NC(=O)[C@H](CC(C)(C)C)NC(=O)[C@@H]2CCCN2C(=O)[C@@H]1Cc1ccccc1 ({CH2CO}-[NMeF]P[tBuAla]KP[Tic][Phe(4-CONH2)]C-NH2; thioether N-8)	0.023

system: HEK293; assay: Cytotoxicity against human HEK293 cells overexpressing human NNMT assessed as reduction in ATP level measured after 24 hrs by CellTiter-glo luminescence assay; format: cell-based; settings: hek293, 24 h
How it was run: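 Reported value is the peptide concentration giving a 20% decline in cellular ATP in NNMT-overexpressing HEK293 cells, with peptides tested up to 100 μM.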

SMILES	CC20 [µM]
CN(C)CCCC[C@@H]1NC(=O)[C@H](CC(C)(C)C)NC(=O)[C@@H]2C[C@@H](c3ccccc3)CN2C(=O)[C@H](Cc2ccccc2)N(C)C(=O)CSCCNC(=O)[C@H](Cc2ccc(-c3ccc(C(N)=O)cc3)cc2)NC(=O)[C@@H]2Cc3ccccc3CN2C(=O)[C@@H]2CC(F)(F)CN2C1=O (cyclo([Lys(Me2)][Pro(4,4-F2)][Tic][Bip(4'-CONH2)][NHCH2CH2SCH2CO][NMeF][Pro(trans-4-Ph)][tBuAla]))	> 100
CN1C(=O)CSCCNC(=O)[C@H](Cc2ccc(-c3ccc(C(N)=O)cc3)cc2)NC(=O)[C@@H]2Cc3ccccc3CN2C(=O)[C@@H]2CC(F)(F)CN2C(=O)[C@@H]2CCCCN2C(=O)[C@H](CC(C)(C)C)NC(=O)[C@@H]2C[C@@H](c3ccccc3)CN2C(=O)[C@@H]1Cc1ccccc1 (cyclo([NMeF][Pro(trans-4-Ph)][tBuAla][Pip][Pro(4,4-F2)][Tic][Bip(4'-CONH2)][NHCH2CH2SCH2CO]))	> 100
CC(C)C[C@@H]1NC(=O)[C@@H]2CCCN2C(=O)[C@H](Cc2ccccc2)NC(=O)CSC[C@@H](C(N)=O)NC(=O)[C@H](Cc2ccc(-c3ccc(C(N)=O)cc3)cc2)NC(=O)[C@@H]2Cc3ccccc3CN2C(=O)[C@@H]2CCCN2C(=O)[C@H](CCCCN)NC1=O ({CH2CO}-FPLKP[Tic][Bip(4'-CONH2)]C-NH2; thioether N-8)	> 100
N=C(N)NCCC[C@@H]1NC(=O)[C@H](Cc2ccc(O)cc2)NC(=O)[C@@H]2CCCN2C(=O)[C@H](Cc2ccccc2)NC(=O)CSC[C@@H](C(N)=O)NC(=O)[C@H](Cc2ccc(C(N)=O)cc2)NC(=O)[C@@H]2Cc3ccccc3CN2C(=O)[C@@H]2CCCN2C1=O ({CH2CO}-FPYRP[Tic][Phe(4-CONH2)]C-NH2; thioether N-8)	> 100
